Compound activity deposited in PubChem by several laboratories.
CHOP inh = blocks CHOP induction under ER stress; CHO-K1 CHOP-promoter luciferase, tunicamycin-induced, 15-18 h; inhibition, % at 10 µM; hit rate 3.8% among 220,000; AID 2732;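 active = compounds that reduced the stress-induced luciferase reporter signal by more than about 70% of percent inhibition, limit read from the data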
Dynein cargo inh = blocks dynein driven cargo transport along microtubules | 3617.4 mouse cells, GR-EGFP nuclear translocation imaging; test concentration mostly 20 µM; stimulated with dexamethasone, 1 µM; active compounds read low | z-score, hits read low | hit rate 0.47% among 220,000;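 active = plate z-score of nuclear minus cytoplasmic receptor signal below a set negative limit, without overly bright fluorescence or cell loss, cut at about -3.5 in these data, passing the limit was not always enough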;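 note: z-score of nuclear minus cytoplasmic ring GR-EGFP intensity difference per well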
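Buffer or medium – tet-free medium with charcoal-stripped serum · Signal – automated 10x imaging of fixed Hoechst-stained cells · Also added – dexamethasone agonist, 1.0 µM final, for 30 min · Incubation – induction 48 h, compound 1 h, agonist 30 min · Read-out – GR-EGFP nuclear translocation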
UPR CHOP act = activators of apoptotic arm of unfolded protein response (CHOP) | CHO-CHOP luciferase reporter, UPR activation, luminescence; percent of tunicamycin response over DMSO baseline | activation, % at 10 µM | hit rate 0.34% among 330,000 | AID 449763;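 active = at 10 µM dose, activation of 40% or more, normalized to positive control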
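Test system: CHO CHOP reporter cells. Input: 500 CHO-CHOP cells per well. Medium: F12 with 10% FBS. Technique: luciferase luminescence. Measure: percent activation relative to tunicamycin control. Dosing: 10 µM compound, 0.5% DMSO. Timing: 16-18 h cell attachment, then 6 h compound exposure, 37 °C.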
UPR XBP1 act = adaptive UPR (XBP1) activation. CHO-XBP1 luciferase reporter, IRE1-XBP1 UPR activation, luminescence; percent of tunicamycin response, DMSO as zero. activation, % at 20 µM. hit rate 0.33% among 330,000. AID 463104;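 active = versus positive control, 20 µM dose yields 30% or more activation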
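Material: CHO-XBP1 cells stably carrying IRE1-XBP1-driven luciferase reporter / Amount: 1000 cells per well / Compound: 20 µM, 1% DMSO / Times: 6 h treatment, 37 °C / Detection: luciferase luminescence / Measure: % activation of reporter signal versus tunicamycin and DMSO controls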
p-CIP stab down = lowers stability of the mouse p/CIP coactivator protein; Q05BA5; F442A p/CIP-EGFP cells, EGFP fluorescence, 16 h; decrease of EGFP signal, % at 10 µM; hit rate 0.01% among 290,000;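 active = EGFP signal decrease of at least 30% at 10 µM or well 3 SD below plate mean, unless failing retest; inactive = the rest, including hits failing retest or dose response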
Beta2AR agonist = activates human beta-2 adrenergic receptor causing internalization; P07550; Am2.2-beta2AR cells, FAP receptor internalization, flow cytometry; response, % (no concentration beside the values); hit rate 0.43% among 340,000;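 active = response above a set limit, near 3 SD of response in nonfluorescent compounds, cut at about 42% in these data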
Target sequence (P07550 whole entry, looked up): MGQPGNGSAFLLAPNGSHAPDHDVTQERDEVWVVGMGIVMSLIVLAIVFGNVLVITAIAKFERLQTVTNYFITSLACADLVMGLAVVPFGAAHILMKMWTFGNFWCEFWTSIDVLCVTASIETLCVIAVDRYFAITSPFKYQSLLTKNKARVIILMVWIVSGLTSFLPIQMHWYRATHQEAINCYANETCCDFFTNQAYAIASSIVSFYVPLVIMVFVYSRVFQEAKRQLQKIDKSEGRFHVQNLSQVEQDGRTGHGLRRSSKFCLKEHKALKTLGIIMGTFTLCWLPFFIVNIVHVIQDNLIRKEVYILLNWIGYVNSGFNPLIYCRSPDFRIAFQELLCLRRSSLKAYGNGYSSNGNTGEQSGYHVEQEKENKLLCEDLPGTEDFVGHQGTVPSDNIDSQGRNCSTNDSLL
CHOP confirm = confirmation of CHOP induction inhibitors | shares compounds with CHOP inh | CHO-CHOP promoter luciferase reporter, tunicamycin-induced, luminescence | inhibition, % at 10 µM | hit rate 45% among 2,100 | AID 504437;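 active = mean of three repeat readings of reporter signal inhibition above a set limit, cut at about 70% in these data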
Numbers stand for hits; . = inactive; / = no result shown. This excerpt belongs to a sample that is enriched for hits.

SMILES | CHOP inh | Dynein cargo inh | UPR CHOP act | UPR XBP1 act | p-CIP stab down | Beta2AR agonist | CHOP confirm
O=C(COC(=O)/C=C/c1cccc(C(F)(F)F)c1)NCc1ccco1 | / | / | . | . | / | . | /
FC(F)Sc1ccc(NC(=S)NCc2ccccc2)cc1 | . | . | . | . | . | . | /
CCN=C1S/C(=C\c2ccc(O)c(OCC)c2)C(=O)N1CC | . | . | . | . | . | . | /
O=C1C(N2CCOCC2)=C(n2nnc3ccccc32)C(=O)c2ccccc21 | / | . | . | . | . | . | 95
O=C(CCCN1C(=O)/C(=C\c2ccccc2)SC1=S)Nc1ccc(O)cc1 | 98 | . | . | . | . | . | .
COc1cc(OC)cc(C(=O)NC(C(=O)Nc2ccc3c(c2)OCO3)C(C)C)c1 (stereo unspecified) | / | / | . | . | / | . | /
O=S(=O)(/N=S1/CC=CCN1S(=O)(=O)c1ccccc1)c1ccccc1 (stereo unspecified) | 103.5 | . | . | . | . | . | .
C/C(=N\NC(=O)c1c(Br)c(C)nn1C)c1ccc(NC(=O)c2ccoc2C)cc1 | . | . | . | . | . | . | /
CCSc1nc(-c2ccccc2)c2cc(Cl)ccc2n1 | . | . | . | . | . | . | /
Cc1ccc(CNc2ccc([N+](=O)[O-])cc2C(N)=O)cc1 | / | / | . | . | / | . | /
CC(CCc1ccccc1)NC(=O)C(Cc1ccccc1)NC(N)=O (stereo unspecified) | / | / | . | . | . | . | /
CCOC(=O)c1sc(NC(=O)CSc2nnnn2-c2ccc(C)cc2C)nc1C | 100 | . | . | . | . | . | .
CCN=C1S/C(=C\c2cc(OCC)c(O)cc2Br)C(=O)N1CC | 108 | . | / | / | . | . | .
Cc1ccc(-c2ncns2)cc1 | . | . | . | . | . | . | /
O=C(Nc1ccccc1)Nc1cc(OCC(F)(F)F)cc(OCC(F)(F)F)c1 | 106.7 | . | / | / | . | . | 125.5
COc1ccccc1NC(=O)CSc1nc2c(sc3ccccc32)c(=O)n1CCN(C)C | . | . | . | . | . | . | /
O=C(Nc1ccc2c(c1)C(=O)NC2=O)c1cccc(Cl)c1 | / | / | . | . | . | . | /
O=C(CCCCCNc1nc(=S)[nH]c2ccccc12)NCCC1=CCCCC1 | 101 | . | . | . | . | . | .
NC(=S)N/N=C/c1c(O)ccc2ccccc12 | . | . | . | . | . | . | /
CCNC(=S)N1CCN(S(=O)(=O)/C=C/c2ccccc2)CC1 | / | / | . | . | . | . | /
Cc1ccc(NC(=O)Cn2c(O)c(N=NC(=O)c3cc4ccccc4cc3O)c3ccccc32)cc1 | 97 | . | / | / | . | . | .
N#C/C(=C\c1ccc(OC(=O)c2ccc(Br)s2)cc1)c1nc2ccccc2[nH]1 | 100 | . | / | / | . | . | .
CCOC(=O)N=Nc1c2ccccc2c2nc3no[nH]c3nc12 | 105 | . | . | . | / | . | 112
Cc1cc(C)c2nc3s/c(=C/c4ccccc4)c(=O)n3c2c1 | . | . | / | / | . | / | /
Cn1c(CNS(=O)(=O)c2ccc(Cl)cc2)cc(=O)n(C)c1=O | / | / | . | . | . | . | /
SMILES | CHOP inh | Dynein cargo inh | UPR CHOP act | UPR XBP1 act | p-CIP stab down | Beta2AR agonist | CHOP confirm
C=CCOc1c(Br)cc(/C=N/n2c(CC)n[nH]c2=S)cc1Br | 107 | . | . | . | . | . | .
CC(C)(NO)/C(=N/O)c1ccc(Br)cc1 | 108.3 | . | . | . | . | . | .
CCCCCCCCCCCCCCCCn1cc[n+](C)c1 | 81 | . | . | . | . | . | 115
O=C(CN1c2ccccc2Sc2ccccc21)NNC(=O)Nc1ccc(Cl)cc1 | 100.4 | . | . | . | . | . | .
CC(C)(C)OC(=O)NNC(=O)NC12CC3CC(CC(C3)C1)C2 | . | . | . | . | . | . | /
COc1cc(-c2nc3cnccn3c2Nc2ccc(C(C)C)cc2)ccc1O | 110 | . | . | . | . | . | .
COC(=O)c1cccc(-n2sc3ccccc3c2=O)c1 | / | / | . | . | / | . | /
C[C@H](NC(=O)c1[nH]cnc1C(=O)Nc1ccc(CNC(=O)OC(C)(C)C)cc1)C(=O)OC(C)(C)C | 98 | . | . | . | . | . | 78
Cc1cc(C)c(C)c(OCc2nc(-c3cccnc3)no2)c1 | 97 | . | . | . | . | . | .
O/N=C/c1cc(Cl)ccc1OCc1ccccc1Cl | 107.2 | . | . | . | . | . | .
Cc1oc(=O)c(NC(=O)c2cccc(Cl)c2)cc1C(=O)c1ccccc1 | 104 | . | . | . | . | . | .
COc1ccccc1CCNC(=O)C1(C)CC1(Cl)Cl (stereo unspecified) | / | / | . | . | . | . | /
CCOc1cc(C(=O)OCC(=O)Nc2cccc(S(=O)(=O)NC3=NCCCCC3)c2)cc(OCC)c1OCC | / | / | . | . | / | . | /
Cc1ccc(F)cc1NC(=O)N1c2ccccc2NC(=O)CC1C (stereo unspecified) | . | . | . | . | . | . | /
CCCCN(CC)C(=O)Cn1cnc2ccc(S(=O)(=O)N3CCC(C)CC3)cc2c1=O | . | . | . | . | . | . | /
CC(C)Cn1c(N)c(C(=O)COC(=O)CC23CC4CC(CC(C4)C2)C3)c(=O)n(C)c1=O | 98 | . | . | . | . | . | 90
COC(=O)Cc1c(O)ccn(CCc2ccc(OC)c(OC)c2)c1=O | . | . | . | . | . | / | /
CC(C)N1CCN(Cc2nc3c(s2)CCCC3)CC1CCO (stereo unspecified) | . | . | . | . | . | . | /
N#C/C(=C\c1ccc(OC(=O)c2ccc(Cl)s2)cc1)c1nc2ccccc2[nH]1 | 107 | . | . | . | . | . | .
O=C(NCc1nc(-c2ccc(C(F)(F)F)cc2)no1)Nc1cc(Cl)cc(Cl)c1 | 102 | . | . | . | . | . | 109
CCOC(=O)C1CCCN(S(=O)(=O)c2cc3c4c(c2)CCC(=O)N4CCC3)C1 (stereo unspecified) | / | / | . | . | / | . | /
O=C(Nc1ccc(Oc2c(F)c(F)c(F)c(F)c2F)cc1)OC1CCN2Cc3ccccc3N=C12 (stereo unspecified) | 100 | . | . | . | . | 102 | 125
CC(C)(C)n1nc2c(c1NC(=O)C1CC(=O)N(c3ccc(Cl)cc3)C1)CS(=O)(=O)C2 (stereo unspecified) | / | / | . | . | . | . | /
Cc1ccc(C2(c3ccc(C)cc3)CC2C(=O)Nc2ccc([N+](=O)[O-])cc2O)cc1 (stereo unspecified) | 107 | . | . | . | . | . | 78
